Calls of active or inactive are those of the source. No cut-off for these calls is given here.
Experiments:
Mus musculus [1] = experiment: Effective dose administered intragastricly in mouse writhing assay; format: functional; settings: po
Opioid receptor = Opioid receptor (Rattus norvegicus, UniProt P33533+P34975+P33535); experiment: Affinity for the opioid receptor by displacement of tritiated naloxone from rat brain membranes.; format: cell membranes, Membrane
Outline: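 Rat brain membranes with the cerebellum removed. Competition against [3H]naloxone as a nonselective opioid label, with the radioligand at or near its Kd. Reported as IC50 (nM).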

Mus musculus [2] = experiment: Effective dose administered subcutaneously in mouse writhing assay; format: functional
Outline: (§1)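 Mouse phenylbenzoquinone-induced abdominal stretch (writhing) assay with subcutaneous dosing. […] 10 mg/kg was the highest dose tested.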

Mu-type opioid receptor [3] = target: T1, Mu-type opioid receptor (Rattus norvegicus, UniProt P33535); experiment: Affinity for mu opioid receptor was measured by displacement of tritiated DAMGO from rat brain membranes; format: cell membranes, Membrane
T1 sequence (P33535 whole entry): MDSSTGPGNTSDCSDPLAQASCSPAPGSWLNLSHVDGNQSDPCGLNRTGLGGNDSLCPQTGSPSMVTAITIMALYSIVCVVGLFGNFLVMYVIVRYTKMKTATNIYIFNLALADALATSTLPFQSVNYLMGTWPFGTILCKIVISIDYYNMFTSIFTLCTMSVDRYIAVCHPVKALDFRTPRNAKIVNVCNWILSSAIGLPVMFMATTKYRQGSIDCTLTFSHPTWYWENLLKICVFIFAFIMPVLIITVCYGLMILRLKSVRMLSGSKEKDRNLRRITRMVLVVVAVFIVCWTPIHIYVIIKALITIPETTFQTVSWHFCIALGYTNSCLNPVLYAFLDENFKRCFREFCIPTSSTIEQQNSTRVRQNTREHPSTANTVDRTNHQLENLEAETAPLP
Outline: (§2)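 Forebrain membranes from male Sprague-Dawley rats (150–300 g, cerebellum and hindbrain removed), washed and preincubated 1 h at 25 °C. Binding run in triplicate at 37 °C in 50 mM Tris/HCl pH 7.4, ~1 mg/mL protein, [3H]DAMGO 2.0 nM, with varying compound concentrations. Nonspecific binding defined with 10 μM levorphanol. IC50 taken from log-logit plots of concentration vs percent displacement.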

[4] = target: Kappa-type opioid receptor (Rattus norvegicus, UniProt P34975); experiment: Inhibitory concentration was evaluated against kappa opioid receptor by displacement of tritiated U-69593 from rat brain membranes; format: cell membranes, Membrane
Chain of Kappa-type opioid receptor (P34975 whole entry): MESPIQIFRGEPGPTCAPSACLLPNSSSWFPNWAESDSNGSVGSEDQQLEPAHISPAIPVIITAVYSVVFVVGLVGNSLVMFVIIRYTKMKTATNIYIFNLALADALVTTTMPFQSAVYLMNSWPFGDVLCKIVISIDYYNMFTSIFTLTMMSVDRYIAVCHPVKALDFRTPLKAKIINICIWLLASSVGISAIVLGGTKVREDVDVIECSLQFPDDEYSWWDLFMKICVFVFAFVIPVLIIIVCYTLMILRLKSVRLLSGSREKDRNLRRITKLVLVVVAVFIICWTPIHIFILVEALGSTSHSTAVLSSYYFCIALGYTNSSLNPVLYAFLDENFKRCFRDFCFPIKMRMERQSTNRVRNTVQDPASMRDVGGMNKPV

Mu-type opioid receptor [5] = target: T1, Mu-type opioid receptor; experiment: Inhibitory concentration was evaluated against mu opioid receptor by the displacement of tritiated DAMGO from rat brain membranes; format: cell membranes, Membrane; outline: as §2
[6] = target: T2, Delta-type opioid receptor (Rattus norvegicus, UniProt P33533); experiment: Displacement of [3H]DSLET from rat brain membrane delta opioid receptor
T2 sequence (P33533 whole entry): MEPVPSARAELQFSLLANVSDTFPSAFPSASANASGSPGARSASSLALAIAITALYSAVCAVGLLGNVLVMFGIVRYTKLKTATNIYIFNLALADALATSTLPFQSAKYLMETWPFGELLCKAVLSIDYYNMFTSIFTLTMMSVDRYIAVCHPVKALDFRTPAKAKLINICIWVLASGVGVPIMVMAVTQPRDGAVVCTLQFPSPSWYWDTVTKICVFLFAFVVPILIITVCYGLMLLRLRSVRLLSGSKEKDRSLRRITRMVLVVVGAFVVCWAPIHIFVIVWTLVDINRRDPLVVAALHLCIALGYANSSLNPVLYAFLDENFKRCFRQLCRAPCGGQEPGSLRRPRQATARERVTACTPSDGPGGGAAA
Outline: as §2, with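 “[3H]DSLET 1.0” for “[3H]DAMGO 2.0”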

[7] = target: T2, Delta-type opioid receptor; experiment: (§3) Inhibitory concentration was evaluated against delta opioid receptor by the displacement of tritiated DSLET from rat brain membranes; format: cell membranes, Membrane
Outline: as §2, with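 “[3H]DSLET 1.0” for “[3H]DAMGO 2.0”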

Mus musculus [8] = experiment: Effective dose administered intragastricly in mouse writhing assay; No significant inhibition at 10 mg/kg, the highest dose tested; format: functional, organism-based; design: dose 10 mg/kg
Mus musculus [9] = experiment: Effective dose administered subcutaneously in mouse writhing assay; No significant inhibition at 10 mg/kg, the highest dose tested; format: functional, organism-based; design: dose 10 mg/kg; outline: as §1
[10] = target: T2, Delta-type opioid receptor; experiment: as §3; format: functional, cell membranes, Membrane
Outline: as §2, with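 “[3H]DSLET 1.0” for “[3H]DAMGO 2.0”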

Mus musculus [11] = experiment: Effective dose administered subcutaneously in mouse writhing assay; not significant; format: functional, organism-based; outline: as §1
[12] = Mus musculus, sc, read-out: ED50

Row | SMILES | ED50 (Mus musculus [1]) [mg/kg] | IC50 (Opioid receptor) [nM] | ED50 (Mus musculus [2]; [12]) [mg/kg] | IC50 (Mu-type opioid receptor [3]) [nM] | IC50 [6] [nM] | ED50 (Mus musculus [8]) | ED50 (Mus musculus [9]) | other results
1 | Cc1cc(OCc2ccccc2)cc(C)c1C[C@H](N)C(=O)N[C@H](C)C(=O)NCCCc1ccccc1 | 2.4 | 360 | 1.8 | 4 | 55 | – | – | IC50 [4]: 2520 nM; IC50 (Mu-type opioid receptor [5]): 0.92 nM; IC50 [7]: 133 nM
2 | Cc1cc(OCc2ccc(C(C)(C)C)cc2)cc(C)c1CC(N)C(=O)N[C@H](C)C(=O)NCCCc1ccccc1 (some centres not stated) | – | 0.5 | – | – | – | inactive | inactive | –
3 | CNC(Cc1c(C)cc(OCc2ccccc2)cc1C)C(=O)N[C@H](C)C(=O)NCCCc1ccccc1 (some centres not stated) | – | 53 | ~10 | – | – | inactive | – | –
4 | Cc1cc(O)cc(C)c1C[C@H](N)C(=O)N(CC1CC1)[C@H](C)C(=O)NCCCc1ccccc1 (stereo in doubt; 18c) [listing 1 of 2 here] | – | – | – | – | – | inactive | inactive | –
5 | Cc1cc(OCc2ccc(F)cc2)cc(C)c1CC(N)C(=O)N[C@H](C)C(=O)NCCCc1ccccc1 (some centres not stated) | – | 18 | 2.7 | 17.5 | 385 | inactive | – | IC50 [4]: 10800 nM; IC50 (Mu-type opioid receptor [5]): 8.73 nM; IC50 [10]: 367 nM
6 | Cc1cc(O)cc(C)c1CC(N)C(=O)N(CC1CC1)[C@H](C)C(=O)NCCCc1ccccc1 (some centres not stated) | – | 10 | 2.4 | – | – | inactive | – | –
7 | C=CCOc1cc(C)c(CC(N)C(=O)N[C@H](C)C(=O)NCCCc2ccccc2)c(C)c1 (some centres not stated) | 14.9 | – | 12.4 | – | 600 | – | – | –
8 | Cc1cc(OCc2ccc(C(=O)O)cc2)cc(C)c1C[C@H](N)C(=O)N[C@H](C)C(=O)NCCCc1ccccc1 | – | 83 | – | – | – | inactive | inactive | –
9 | Cc1cc(OCc2ccc(C(=O)O)cc2)cc(C)c1CC(N)C(=O)N[C@H](C)C(=O)NCCCc1ccccc1 (some centres not stated) | – | – | – | 12.3 | 882 | inactive | inactive | –
10 | Cc1cc(O)cc(C)c1C[C@H](N)C(=O)N(CC1CC1)[C@H](C)C(=O)NCCCc1ccccc1 (stereo in doubt; 18b) [listing 1 of 2 here] | – | – | – | – | – | inactive | – | –
11 | CCOc1cc(C)c(CC(N)C(=O)N[C@H](C)C(=O)NCCCc2ccccc2)c(C)c1 (some centres not stated) | – | 130 | – | – | – | inactive | inactive | –
12 | Cc1cc(O)cc(C)c1C[C@H](N)C(=O)N(C)[C@H](C)C(=O)NCCCc1ccccc1 | 3.1 | – | 0.07 | 0.1 | 4.4 | – | – | IC50 [4]: 316 nM; IC50 (Mu-type opioid receptor [5]): 0.2 nM; IC50 [7]: 8 nM
13 | Cc1cc(O)cc(C)c1CC(N)C(=O)N[C@H](C)C(=O)N(C)CCCc1ccccc1 (some centres not stated) | – | 300 | – | – | – | inactive | inactive | –
14 | COc1cc(C)c(C[C@H](N)C(=O)N[C@H](C)C(=O)NCCCc2ccccc2)c(C)c1 (stereo in doubt; 20c) | 2.7 | 420 | – | – | – | – | – | ED50 (Mus musculus [2]): 3.5 mg/kg
15 | COc1cc(C)c(C[C@H](N)C(=O)N[C@H](C)C(=O)NCCCc2ccccc2)c(C)c1 (stereo in doubt; 20b) [listing 1 of 2 here] | – | 50 | – | 57 | > 1000 | – | – | ED50 (Mus musculus [2]): 0.7 mg/kg; IC50 [4]: 19800 nM; IC50 (Mu-type opioid receptor [5]): 32 nM; IC50 [7]: 2090 nM
16 | Cc1cc(O)cc(C)c1C[C@H](N)C(=O)N(CC1CC1)[C@H](C)C(=O)NCCCc1ccccc1 (stereo in doubt; 18c) [listing 2 of 2 here] | – | – | – | 23.7 | 409 | – | – | –
17 | CN[C@@H](Cc1c(C)cc(O)cc1C)C(=O)N[C@H](C)C(=O)NCCCc1ccccc1 | – | 140 | – | – | – | inactive | inactive | –
18 | Cc1cc(OCc2ccccc2)cc(C)c1C[C@@H](N)C(=O)N[C@H](C)C(=O)NCCCc1ccccc1 | 12.9 | 22 | 2.3 | – | – | – | – | IC50 [4]: 17500 nM; IC50 (Mu-type opioid receptor [5]): 44.7 nM; IC50 [7]: 1800 nM
19 | COc1cc(C)c(C[C@H](N)C(=O)N[C@H](C)C(=O)NCCCc2ccccc2)c(C)c1 (stereo in doubt; 20b) [listing 2 of 2 here] | – | – | – | – | – | inactive | – | –
20 | C=CCN(C(=O)[C@@H](N)Cc1c(C)cc(O)cc1C)[C@H](C)C(=O)NCCCc1ccccc1 | – | 280 | – | – | – | inactive | – | ED50 (Mus musculus [11]): inactive
21 | CN[C@H](Cc1c(C)cc(O)cc1C)C(=O)N[C@H](C)C(=O)NCCCc1ccccc1 | – | 1800 | – | – | – | inactive | inactive | –
22 | Cc1ccccc1COc1cc(C)c(CC(N)C(=O)N[C@H](C)C(=O)NCCCc2ccccc2)c(C)c1 (some centres not stated) | – | – | – | – | – | inactive | inactive | –
23 | Cc1cc(OCc2ccc(C#N)cc2)cc(C)c1CC(N)C(=O)N[C@H](C)C(=O)NCCCc1ccccc1 (some centres not stated) | – | 17 | – | 28.6 | > 1000 | inactive | inactive | –
24 | Cc1cc(OCc2ccc([N+](=O)[O-])cc2)cc(C)c1CC(N)C(=O)N[C@H](C)C(=O)NCCCc1ccccc1 (some centres not stated) | 6.8 | 2.9 | 2.3 | 3.5 | 127 | – | – | –
25 | Cc1cc(O)cc(C)c1CC(N)C(=O)N[C@H](C)C(=O)NCCCc1ccccc1 (some centres not stated) | 2 | 0.1 | 0.5 | 0.2 | 8.6 | – | – | IC50 [4]: 221 nM; IC50 (Mu-type opioid receptor [5]): 0.13 nM; IC50 [7]: 9.57 nM
26 | Cc1cc(O)cc(C)c1CC(C)(N)C(=O)N[C@H](C)C(=O)NCCCc1ccccc1 (some centres not stated) | 3.7 | 150 | 3 | 2 | 64 | – | – | IC50 [4]: 1380 nM; IC50 (Mu-type opioid receptor [5]): 1.1 nM; IC50 [7]: 124 nM
27 | COc1cc(C)c(CC(N)C(=O)N[C@H](C)C(=O)NCCCc2ccccc2)c(C)c1 (some centres not stated) | 2.3 | 290 | 4.3 | – | – | – | – | –
28 | C=CCN(C(=O)C(N)Cc1c(C)cc(O)cc1C)[C@H](C)C(=O)NCCCc1ccccc1 (some centres not stated) | – | 1.3 | 0.7 | – | – | inactive | – | –
29 | Cc1cc(O)cc(C)c1C[C@H](N)C(=O)N(CC1CC1)[C@H](C)C(=O)NCCCc1ccccc1 (stereo in doubt; 18b) [listing 2 of 2 here] | – | – | 0.5 | 0.4 | 9.4 | – | – | IC50 [4]: 1000 nM; IC50 (Mu-type opioid receptor [5]): 0.5 nM; IC50 [7]: 10 nM
30 | Cc1cc(O)cc(C)c1CC(N)C(=O)N(C)[C@H](C)C(=O)NCCCc1ccccc1 (some centres not stated) | 1.3 | 0.6 | 1.7 | – | – | – | – | –
